Residues, ends and D or L forms follow the SMILES beside them.
How the values were obtained:
[1] = target: Delta-type opioid receptor (Rattus norvegicus, UniProt P33533); experiment: Displacement of [3H]deltorphin2 from delta opioid receptor in rat brain membrane; type: cell membranes
[2] = target: Opioid receptors; mu & delta (Rattus norvegicus) (UniProt P33533+P33535); experiment: Selectivity for rat mu opioid receptor over rat delta opioid; type: protein assay
Method in brief: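 Ratio of IC50 values from [3H]deltorphin II (delta) and [3H]DAGO (mu) displacement on rat brain membranes. Each used 0.25 nM tracer, 60 min incubation at room temperature in Tris-HCl pH 7.55 with 0.1% BSA and bacitracin, and filtration with scintillation counting.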

Mu-type opioid receptor = Mu-type opioid receptor (Rattus norvegicus, UniProt P33535); experiment: Displacement of [3H]DAGO from mu opioid receptor in rat brain membrane; type: cell membranes
Mu-type opioid receptor, sequence (P33535 whole entry): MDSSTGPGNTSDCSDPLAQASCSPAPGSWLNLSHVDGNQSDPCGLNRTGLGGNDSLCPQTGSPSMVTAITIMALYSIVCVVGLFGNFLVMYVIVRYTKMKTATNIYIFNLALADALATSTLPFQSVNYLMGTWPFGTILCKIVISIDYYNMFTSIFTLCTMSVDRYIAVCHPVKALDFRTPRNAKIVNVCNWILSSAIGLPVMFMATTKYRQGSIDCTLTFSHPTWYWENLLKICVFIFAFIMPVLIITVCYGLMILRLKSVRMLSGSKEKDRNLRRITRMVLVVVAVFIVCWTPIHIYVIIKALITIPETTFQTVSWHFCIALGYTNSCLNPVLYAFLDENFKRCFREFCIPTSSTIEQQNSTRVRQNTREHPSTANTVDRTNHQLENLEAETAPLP

Opioid receptors; mu & delta (Rattus norvegicus), sequence (P33533 whole entry, looked up): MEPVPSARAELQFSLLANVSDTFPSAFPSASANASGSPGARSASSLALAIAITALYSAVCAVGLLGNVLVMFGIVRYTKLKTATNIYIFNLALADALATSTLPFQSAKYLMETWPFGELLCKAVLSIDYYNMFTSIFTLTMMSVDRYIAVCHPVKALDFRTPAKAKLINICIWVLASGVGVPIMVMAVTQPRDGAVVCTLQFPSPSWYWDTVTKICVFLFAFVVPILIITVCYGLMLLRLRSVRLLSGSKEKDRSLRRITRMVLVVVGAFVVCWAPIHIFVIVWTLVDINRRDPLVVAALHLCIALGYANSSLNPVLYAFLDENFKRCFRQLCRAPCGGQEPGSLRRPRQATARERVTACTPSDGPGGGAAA
Opioid receptors; mu & delta (Rattus norvegicus), sequence (P33535 whole entry, looked up): as the sequence (P33535 whole entry) above
Delta-type opioid receptor, sequence (P33533 whole entry): as the sequence (P33533 whole entry, looked up) above

## CCCC[C@H](NC(=O)[C@@H]1CCCN1C(=O)[C@@H](N)Cc1ccc(O)cc1)C(=O)N[C@@H](Cc1ccccc1)C(N)=O (HELM PEPTIDE1{Y.P.[Nle].F.[am]}$$$$V2.0)
[1]
  IC50: 15.2 µM
[2]
  Ratio IC50: 66.1
Mu-type opioid receptor
  IC50: 0.23 µM

## NC(=O)[C@H](Cc1c(F)c(F)c(F)c(F)c1F)NC(=O)[C@H](Cc1ccccc1)NC(=O)[C@@H]1CCCN1C(=O)[C@@H](N)Cc1ccc(O)cc1
[1]
  IC50: 8.04 µM
[2]
  Ratio IC50: 1000
Mu-type opioid receptor
  IC50: 0.00274 µM

## NC(=O)[C@H](Cc1ccccc1)NC(=O)[C@H](CC1CCCCC1)NC(=O)[C@@H]1CCCN1C(=O)[C@@H](N)Cc1ccc(O)cc1 (HELM PEPTIDE1{Y.P.[Cha].F.[am]}$$$$V2.0)
[1]
  IC50: 3.15 µM
[2]
  Ratio IC50: 21.3
Mu-type opioid receptor
  IC50: 0.148 µM

## C[C@H](NC(=O)[C@@H]1CCCN1C(=O)[C@@H](N)Cc1ccc(O)cc1)C(=O)N[C@@H](Cc1ccccc1)C(N)=O (H-YPAF-NH2)
Mu-type opioid receptor
  IC50: 3.81 µM

## NCCCC[C@H](NC(=O)[C@@H]1CCCN1C(=O)[C@@H](N)Cc1ccc(O)cc1)C(=O)N[C@@H](Cc1ccccc1)C(N)=O (H-YPKF-NH2)
Mu-type opioid receptor
  IC50: > 1000 µM

## NC(=O)[C@H](Cc1c[nH]cn1)NC(=O)[C@H](Cc1ccccc1)NC(=O)[C@@H]1CCCN1C(=O)[C@@H](N)Cc1ccc(O)cc1 (H-YPFH-NH2)
[1]
  IC50: > 1000 µM
Mu-type opioid receptor
  IC50: 0.138 µM

## NC(=O)[C@H](Cc1ccc(O)cc1)NC(=O)[C@H](Cc1ccccc1)NC(=O)[C@@H]1CCCN1C(=O)[C@@H](N)Cc1ccc(O)cc1 (H-YPFY-NH2)
[1]
  IC50: 54.5 µM
[2]
  Ratio IC50: 5.2
Mu-type opioid receptor
  IC50: 0.0622 µM

## NC(=O)[C@H](Cc1c[nH]c2ccccc12)NC(=O)[C@H](Cc1ccccc1)NC(=O)[C@@H]1CCCN1C(=O)[C@@H](N)Cc1ccc(O)cc1 (H-YPFW-NH2)
[1]
  IC50: > 1000 µM
Mu-type opioid receptor
  IC50: 0.0871 µM

## CCCC[C@H](NC(=O)[C@H](Cc1ccccc1)NC(=O)[C@@H]1CCCN1C(=O)[C@@H](N)Cc1ccc(O)cc1)C(N)=O (HELM PEPTIDE1{Y.P.F.[Nle].[am]}$$$$V2.0)
[1]
  IC50: > 1000 µM
Mu-type opioid receptor
  IC50: 0.0339 µM

## NC(=O)[C@H](CC1CCCCC1)NC(=O)[C@H](Cc1ccccc1)NC(=O)[C@@H]1CCCN1C(=O)[C@@H](N)Cc1ccc(O)cc1 (HELM PEPTIDE1{Y.P.F.[Cha].[am]}$$$$V2.0)
[1]
  IC50: 11.4 µM
[2]
  Ratio IC50: 21.3
Mu-type opioid receptor
  IC50: 0.917 µM

## CC(C)C[C@H](NC(=O)[C@H](Cc1ccccc1)NC(=O)[C@@H]1CCCN1C(=O)[C@@H](N)Cc1ccc(O)cc1)C(N)=O (H-YPFL-NH2)
[1]
  IC50: > 1000 µM
Mu-type opioid receptor
  IC50: 0.062 µM

## CC(C)[C@H](NC(=O)[C@H](Cc1ccccc1)NC(=O)[C@@H]1CCCN1C(=O)[C@@H](N)Cc1ccc(O)cc1)C(N)=O (H-YPFV-NH2)
[1]
  IC50: > 1000 µM
Mu-type opioid receptor
  IC50: 0.0765 µM

## CC(C)[C@H](NC(=O)[C@@H]1CCCN1C(=O)[C@@H](N)Cc1ccc(O)cc1)C(=O)N[C@@H](Cc1ccccc1)C(N)=O (H-YPVF-NH2)
[1]
  IC50: > 1000 µM
Mu-type opioid receptor
  IC50: 2.65 µM

## NCCCC[C@H](NC(=O)[C@H](Cc1ccccc1)NC(=O)[C@@H]1CCCN1C(=O)[C@@H](N)Cc1ccc(O)cc1)C(N)=O (H-YPFK-NH2)
Mu-type opioid receptor
  IC50: 0.408 µM

## NC(=O)[C@H](Cc1ccccc1)NC(=O)[C@H](Cc1c[nH]cn1)NC(=O)[C@@H]1CCCN1C(=O)[C@@H](N)Cc1ccc(O)cc1 (H-YPHF-NH2)
[1]
  IC50: > 1000 µM
Mu-type opioid receptor
  IC50: 4.49 µM

## CC(C)C[C@H](NC(=O)[C@@H]1CCCN1C(=O)[C@@H](N)Cc1ccc(O)cc1)C(=O)N[C@@H](Cc1ccccc1)C(N)=O (H-YPLF-NH2)
[1]
  IC50: > 1000 µM
Mu-type opioid receptor
  IC50: 0.926 µM

## NC(=O)[C@H](Cc1ccccc1)NC(=O)[C@H](Cc1c(F)c(F)c(F)c(F)c1F)NC(=O)[C@@H]1CCCN1C(=O)[C@@H](N)Cc1ccc(O)cc1
[1]
  IC50: 11.7 µM
[2]
  Ratio IC50: 1000
Mu-type opioid receptor
  IC50: 0.0117 µM

## NC(=O)[C@H](Cc1ccccc1)NC(=O)[C@H](Cc1ccc(O)cc1)NC(=O)[C@@H]1CCCN1C(=O)[C@@H](N)Cc1ccc(O)cc1 (H-YPYF-NH2)
[1]
  IC50: 5.72 µM
[2]
  Ratio IC50: 5.2
Mu-type opioid receptor
  IC50: 1.1 µM

## C[C@@H](NC(=O)[C@@H](N)Cc1ccc(O)cc1)C(=O)NCC(=O)N(C)[C@@H](Cc1ccccc1)C(=O)NCCO [DAMGO]
[1]
  IC50: 0.727 µM

## C[C@H](NC(=O)[C@H](Cc1ccccc1)NC(=O)[C@@H]1CCCN1C(=O)[C@@H](N)Cc1ccc(O)cc1)C(N)=O (H-YPFA-NH2)
Mu-type opioid receptor
  IC50: 0.0854 µM
